Experimental data published in ChEMBL document CHEMBL3779845, “Synthesis and antitumor activity evaluation of a novel combi-nitrosourea prodrug: Designed to release a DNA cross-linking agent and an inhibitor of O(6)-alkylguanine-DNA alkyltransferase” (Bioorg Med Chem, 2016).

What was measured:
[1] = Retention time of the compound in PBS/MEM-EBSS treated with 3-(3-(((2-Amino-9H-purin-6-yl)oxy)methyl)benzyl)-1-(2-chloroethyl)-1-nitrosourea by HPLC-UV analysis; type: physicochemical; settings: buffer
Summary of the method: (§1)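 Stock dissolved in minimal DMSO, diluted into PBS (pH 7.4) or MEM-EBSS containing 10% FBS plus penicillin/streptomycin to 0.1 mM final. Incubated at 37 °C, with aliquots taken at set times over 8 h and frozen. Medium samples were deproteinized with an equal volume of acetonitrile and centrifuged. Analysis by HPLC-UV on C18, eluting 50% 50 mM ammonium acetate pH 4.5 / 50% methanol at 1.0 mL/min.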

[2] = Drug level in MEM-EBSS treated with 3-(3-(((2-Amino-9H-purin-6-yl)oxy)methyl)benzyl)-1-(2-chloroethyl)-1-nitrosourea by HPLC-UV analysis; type: physicochemical; summary of the method: as §1
[3] = Drug level in PBS treated with 3-(3-(((2-Amino-9H-purin-6-yl)oxy)methyl)benzyl)-1-(2-chloroethyl)-1-nitrosourea by HPLC-UV analysis; type: physicochemical; settings: buffer; summary of the method: as §1
Calf thymus DNA [4] = test: Induction of dG-dC cross linking in calf thymus DNA assessed as level of dG-dC cross link per mg of DNA at 0.4 mM after 12 hrs by HPLC-ESI-MS/MS analysis; type: nucleic-acid assay; settings: Bos taurus
Summary of the method: (§2)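 CT DNA at 1 mg/mL in buffer (10 mM Tris, 50 mM NaCl, 50 mM Na2HPO4, pH 7.4) was given the compound from a DMSO solution and incubated 12 h at 37 °C. DNA was ethanol-precipitated and digested (DNase I, S1 nuclease, alkaline phosphatase, phosphodiesterase I), with 15N3-dG-dC internal standard at 9.6 nM final. Quantitation by isotope-dilution HPLC-ESI-MS/MS in positive SRM mode. Results given as fmol/mg DNA, mean ± SD of triplicates.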

Calf thymus DNA [5] = test: Induction of dG-dC cross linking in calf thymus DNA assessed as level of dG-dC cross link per mg of DNA at 0.2 mM after 12 hrs by HPLC-ESI-MS/MS analysis; type: nucleic-acid assay; settings: Bos taurus; summary of the method: as §2
[6] = Retention time of the compound in PBS/MEM-EBSS by HPLC-UV analysis; type: physicochemical; settings: buffer; summary of the method: as §1
SF-126 = test: Potency index, ratio IC50 of ACNU to ratio IC50 of compound for human SF126 cells expressing low level of AGT; type: functional
[7] = Induction of dG-dC cross linking in human SF763 cells expressing high level of AGT assessed as level of dG-dC cross link per mg of DNA at 0.1 mM after 12 hrs by HPLC-ESI-MS/MS analysis; type: functional
Summary of the method: (§3)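 SF763 glioma cells (mer+, 119 fmol AGT/10^6 cells) in MEM-EBSS/10% FBS were grown to about 90% confluence and exposed for 12 h. DNA was isolated by proteinase K/RNase/phenol-chloroform, then digested with four enzymes and spiked with 15N3-dG-dC. Isotope-dilution HPLC-ESI-MS/MS; dG-dC given as fmol per mg DNA, with DNA estimated from dGuo content. Mean ± SD of triplicates.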

[8] = Cytotoxicity against human SF126 cells expressing low level of AGT assessed as cell survival after 24 hrs by CCK8 assay; type: functional, cell-based; settings: SF-126, 24 h
Summary of the method: (§4)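 Glioma cells kept in MEM-EBSS with 10% FBS, 37 °C, 5% CO2. Seeded 5000 cells/well, grown 24 h, then 24 h drug exposure over a range of concentrations. Read-out: CCK8 (10%, 3 h), A450. Survival % = (A_drug−A_blank)/(A_control−A_blank)×100. Mean ± SD of at least three independent experiments. DMSO or ethanol vehicle kept below 0.1%.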

[9] = Half life of compound in PBS by HPLC-UV analysis
[10] = Induction of dG-dC cross linking in human SF763 cells expressing high level of AGT assessed as level of dG-dC cross link per mg of DNA at 0.2 mM after 12 hrs by HPLC-ESI-MS/MS analysis; type: functional; summary of the method: as §3
Calf thymus DNA [11] = test: Induction of dG-dC cross linking in calf thymus DNA assessed as level of dG-dC cross link per mg of DNA at 0.1 mM after 12 hrs by HPLC-ESI-MS/MS analysis; type: nucleic-acid assay; settings: Bos taurus; summary of the method: as §2
Calf thymus DNA [12] = test: Induction of dG-dC cross linking in calf thymus DNA after 12 hrs by HPLC-ESI-MS/MS analysis; type: nucleic-acid assay; settings: Bos taurus
Summary of the method: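 Calf thymus DNA at 1 mg/mL in buffer (10 mM Tris, 50 mM NaCl, 50 mM Na2HPO4, pH 7.4) was treated with 0.1, 0.2 or 0.4 mM final for 12 h at 37 °C, then ethanol-precipitated. Digestion with DNase I, S1 nuclease, CIAP and phosphodiesterase I, spiked with 15N3-dG-dC internal standard. Isotope-dilution HPLC-ESI-MS/MS (SRM, positive mode), reported as fmol/mg DNA, mean ± SD of triplicates.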

[13] = Half life of compound in MEM-EBSS by HPLC-UV analysis in presence of 10% fetal bovine serum; type: physicochemical; settings: cattle, MEM-EBSS with 10% fetal bovine serum; summary of the method: as §1
[14] = Cytotoxicity against human SF763 cells expressing high level of AGT assessed as cell survival after 24 hrs by CCK8 assay; type: functional, cell-based; settings: SF763, 24 h; summary of the method: as §4
[15] = Induction of dG-dC cross linking in human SF763 cells expressing high level of AGT assessed as level of dG-dC cross link per mg of DNA at 0.4 mM after 12 hrs by HPLC-ESI-MS/MS analysis; type: functional; summary of the method: as §3
[16] = Cytotoxicity against human SF-767 cells expressing moderate level of AGT assessed as cell survival after 24 hrs by CCK8 assay; settings: SF767, 24 h
[17] = Cytotoxicity against human SF763 cells expressing high level of AGT assessed as cell death after 24 hrs by CCK8 assay; type: functional; summary of the method: as §4
[18] = Cytotoxicity against human SF126 cells expressing low level of AGT assessed as cell death after 24 hrs by CCK8 assay; type: functional, SF-126; summary of the method: as §4
[19] = Cytotoxicity against human SF-767 cells expressing high level of AGT assessed as cell death after 24 hrs by CCK8 assay; type: functional; summary of the method: as §4
[20] = Cytotoxicity against human SF-767 cells expressing moderate level of AGT assessed as cell survival after 24 hrs by CCK8 assay in presence of O6-BG; settings: SF767, 24 h
[21] = Cytotoxicity against human SF126 cells expressing low level of AGT assessed as cell survival after 24 hrs by CCK8 assay in presence of O6-BG; type: functional, cell-based; settings: SF-126, 24 h
Summary of the method: (§5)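 Cells were seeded at 5000 cells/well and grown 24 h. They were pretreated 2 h with O6-BG at 20 µM final, then switched to fresh medium holding ACNU or BCNU at various concentrations for 24 h. Read-out: CCK8 (10%, 3 h), absorbance 450 nm. Survival expressed relative to untreated cells after blank subtraction. Mean ± SD, ≥3 independent experiments.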

[22] = Cytotoxicity against human SF763 cells expressing high level of AGT assessed as cell survival after 24 hrs by CCK8 assay in presence of O6-BG; type: functional, cell-based; settings: SF763, 24 h; summary of the method: as §5
[23] = Half life of compound in serum containing medium; type: ADME
Summary of the method: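 Compound at 0.1 mM final (from DMSO stock) in MEM-EBSS with 10% FBS, penicillin/streptomycin, incubated 37 °C up to 8 h. Aliquots precipitated with equal volume acetonitrile, centrifuged, supernatant run on HPLC-UV. C18 column, 50% 50 mM ammonium acetate pH 4.5 / 50% methanol, 1.0 mL/min. Half-life read from degradation curve.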

Nc1nc(OCc2cccc(CN=C=O)c2)c2nc[nH]c2n1
Retention_time [1]: 16.25 min | Drug metabolism [2]: metabolite_detected | Drug metabolism [3]: metabolite_detected

Nc1nc(OCc2cccc(CNC(=O)N(CCCl)N=O)c2)c2nc[nH]c2n1
Activity (Calf thymus DNA [4]): 10300 fmol | Activity (Calf thymus DNA [5]): 6100 fmol | Retention_time [6]: 23.93 min | Ratio IC50 (SF-126): >6 | Activity [7]: 267 fmol | IC50 [8]: 50 µM | half-life [9]: 30 min | Activity [10]: 713 fmol | Activity (Calf thymus DNA [11]): 3880 fmol | Activity (Calf thymus DNA [12]): Dose-dependent effect | half-life [13]: 18 min | IC50 [14]: 35 µM | Activity [15]: 787 fmol | IC50 [16]: 25 µM

NCc1cccc(COc2nc(N)nc3nc[nH]c23)c1
Retention_time [1]: 13.85 min | mortality [17]: <3% | mortality [18]: <3% | Drug metabolism [2]: metabolite_detected | mortality [19]: <3% | Drug metabolism [3]: metabolite_detected

O=NN(CCCl)C(=O)NCCCl [CARMUSTINE]
Activity (Calf thymus DNA [4]): 24300 fmol | Activity (Calf thymus DNA [5]): 13600 fmol | IC50 [20]: 30 µM | IC50 [21]: 25 µM | Activity [7]: 145 fmol | IC50 [8]: 20 µM | Activity [10]: 224 fmol | IC50 [22]: 55 µM | Activity (Calf thymus DNA [11]): 6160 fmol | half-life [23]: 15 min | IC50 [14]: 100 µM | Activity [15]: 342 fmol | IC50 [16]: 45 µM

Cc1ncc(CNC(=O)N(CCCl)N=O)c(N)n1 [NIMUSTINE]
Activity (Calf thymus DNA [4]): 34900 fmol | Activity (Calf thymus DNA [5]): 16800 fmol | IC50 [20]: 400 µM | IC50 [21]: 310 µM | Activity [7]: 172 fmol | IC50 [8]: 320 µM | Activity [10]: 447 fmol | IC50 [22]: 1000 µM | Activity (Calf thymus DNA [11]): 8750 fmol | IC50 [14]: > 1000 µM | Activity [15]: 568 fmol | IC50 [16]: 500 µM
